Data on one molecule can be found in ChEMBL document CHEMBL3822375, “Preclinical Characterization of 3β-(N-Acetyl l-cysteine methyl ester)-2aβ,3-dihydrogaliellalactone (GPA512), a Prodrug of a Direct STAT3 Inhibitor for the Treatment of Prostate Cancer” (J Med Chem, 2016).

By half-life is commonly meant how long it takes for the measured level to halve. A word on the Tmax: it is the time from dosing to the highest level.

The source made the active and inactive calls. No cut-off for these calls is given here. A value given as a limit tells only on which side of the number the result lay.

Data set [1] in a line: Downregulation of BCL2 mRNA expression in human DU145 cells xenografted in NMRI nude mouse at 40 mg/kg, po administered 5 times per week for 4 weeks by qPCR analysis. The format is functional, organism-based. The settings on record: DU-145. The method, boiled down:
(§1)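 Half of each DU145 xenograft tumour was snap frozen for mRNA. MCL1 and BCL2 measured by quantitative real-time PCR: 10 min at 95°C, then 40 cycles of 95°C 15 s and 60°C 60 s. Comparative Ct method, normalized to HMBS and SDHA.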
In general terms: In xenograft studies the graft and the host belong to different species.

In data set [2] the test system is Mus musculus. The data set is described as follows: AUC (0 to infinity) in mouse plasma at 40 mg/kg, po by LC-MS/MS analysis. Format: ADME, organism-based. More on the design: dose 40 mg/kg, route oral, time infinity. The settings on record: in vivo. The method in brief:
(§2)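 Single dose to mice; oral, iv or ip as listed, in 5% DMSO/50 mM citrate buffer pH 4.0 (dosing solutions 0.5, 2 or 5 mg/mL). Oral dosing at 20 mL/kg. Terminal blood under barbiturate anaesthesia at eight time-points to 8 h, n=3 mice per time-point, EDTA plasma. Acetonitrile precipitation with internal standard, LC-MS/MS against plasma calibration lines. Non-compartmental analysis on mean data, trapezoidal AUC.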

For data set [3], the system named is Mus musculus. The data set can be described thus: Toxicity in CD1 mouse assessed as change in body weight at 200 mg/kg, administered as single dose through oral gavage measured on day 1 (reference value: 33.5 +/- 4.34 g). The format is organism-based. The settings on record: in vivo.
Data set [4] can be described thus: Chemical stability of the compound in phosphate buffer saline assessed as half life at 10 uM at pH 7.4 by LC-MS/MS analysis. The format is physicochemical. The settings on record: phosphate buffered saline. The method, boiled down:
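Compound diluted from DMSO (or methanol) stock to 10 µM, 2% solvent final, n=2. Matrix was 0.1 M PBS pH 7.4, or […] HCl with 2 mg/mL NaCl adjusted to pH 1.2. Mixed on a shaker; sampled at nominal 5, 15, 30 and 60 min plus T=0. LC-MS/MS with internal standard; % remaining relative to T=0. Formation of parent also monitored.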

Data set [5] has as its system Mus musculus. The data set is described as follows: Toxicity in CD1 mouse assessed as change in body weight at 40 mg/kg, administered as single dose through oral gavage measured on day 1 (reference value: 33.5 +/- 4.34 g). The format is organism-based. The settings on record: in vivo.
For data set [6], the system named is Plasma. The data set can be described thus: Half life in rat plasma assessed as formation of galiellalactone at 5 uM by LC-MS/MS analysis. The format is ADME, cell-free. The method, boiled down: (§3)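 Plasma of each species incubated at 37 °C with compound at 5 µM initial, 1% DMSO, n=2. Simvastatin and eucatropine run as controls. Aliquots taken at 0, 5, 15, 30 and 60 min and quenched with acetonitrile containing internal standard, then analysed by LC-MS/MS.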

Data set [7] concerns Mus musculus. The data set is described as follows: Apparent half life in mouse plasma assessed as galiellalactone level at 10 mg/kg, po by LC-MS/MS analysis. The format is ADME, organism-based. The settings on record: in vivo. The method, boiled down: as §2
Data set [8] concerns Mus musculus. The data set can be described thus: Apparent half life in mouse plasma assessed as galiellalactone level at 100 mg/kg, po by LC-MS/MS analysis. The format is ADME, organism-based. The settings on record: in vivo. The method in brief: as §2
For data set [9], the system named is Mus musculus. The data set can be described thus: Toxicity in CD1 mouse assessed as change in body weight at 400 mg/kg, administered as single dose through oral gavage measured on day 8 (reference value: 32.28 +/- 4.42 g). Format: organism-based. The settings on record: in vivo.
The test system of data set [10] is Mus musculus. The data set is described as follows: Effect on STAT3 phosphorylation in NMRI mouse xenografted with human DU145 cells at 40 mg/kg, po administered 5 times per week for 4 weeks by immunohistochemical analysis. Format: functional, organism-based. The settings on record: DU-145. The method, boiled down:
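Tumours from the oral DU145 xenograft study were fixed in formaldehyde and sectioned. IHC used the EnVision Flex kit with anti-Ki67 and anti-pSTAT3 antibodies, imaged at 10× bright field. Ki67 scored as Ki67-positive cells over total cells.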

In data set [11] the test system is Mus musculus. The data set can be described thus: Toxicity in CD1 mouse assessed as change in body weight at 400 mg/kg, administered as single dose through oral gavage measured on day 4 (reference value: 34.68 +/- 4.71 g). Format: organism-based. The settings on record: in vivo.
Data set [12] concerns Mus musculus. The data set can be described thus: Toxicity in CD1 mouse assessed as change in body weight at 40 mg/kg, administered as single dose through oral gavage measured on day 8 (reference value: 32.28 +/- 4.42 g). The format is organism-based. The settings on record: in vivo.
Data set [13] concerns Mus musculus. The data set is described as follows: AUC (0 to t) in mouse plasma assessed as galiellalactone level at 10 mg/kg, po by LC-MS/MS analysis. The format is ADME, organism-based. The settings on record: in vivo. The method in brief:
as §2

The test system of data set [14] is DU-145. The data set is described as follows: Induction of apoptosis in human DU145 cells xenografted in NMRI nude mouse assessed as increase in cleaved caspase3 level at 40 mg/kg, po administered 5 times per week for 4 weeks by immunohistochemical analysis. The format is functional, organism-based. The method, boiled down:
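DU145 cells (1.5 million) inoculated subcutaneously in the flank of NMRI-nude male mice. After four weeks, 10 mice per group were dosed orally by feeding needle with 40 mg/kg or vehicle (50 mM citrate buffer pH 4.0, 2% DMSO), five days a week for four weeks. Tumours were fixed in formaldehyde and stained for cleaved caspase-3. Positive cells were counted as the mean per view over five 10x views per section.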

Data set [15] relates to Plasma. The data set is described as follows: Half life in mouse plasma assessed as formation of galiellalactone at 5 uM by LC-MS/MS analysis. The format is ADME, cell-free. The method in brief: as §3
Data set [16] can be described thus: Downregulation of MCL1 mRNA expression in human DU145 cells xenografted in NMRI nude mouse at 40 mg/kg, po administered 5 times per week for 4 weeks by qPCR analysis. Format: functional, organism-based. The settings on record: DU-145. The method in brief: as §1
In data set [17] the test system is Mus musculus. The data set is described as follows: Tmax in mouse plasma assessed as galiellalactone level at 10 mg/kg, po by LC-MS/MS analysis. The format is ADME, organism-based. The settings on record: in vivo.
In data set [18] the test system is Mus musculus. The data set is described as follows: Toxicity in CD1 mouse assessed as change in body weight at 200 mg/kg, administered as single dose through oral gavage measured on day 8 (reference value: 32.28 +/- 4.42 g). The format is organism-based. The settings on record: in vivo.
The test system of data set [19] is Mus musculus. The data set can be described thus: Toxicity in CD1 mouse assessed as change in body weight at 200 mg/kg, administered as single dose through oral gavage measured on day 4 (reference value: 34.68 +/- 4.71 g). The settings on record: in vivo. Format: organism-based.
In data set [20] the test system is Plasma. The data set can be described thus: Half life in dog plasma assessed as formation of galiellalactone at 5 uM by LC-MS/MS analysis. The format is ADME, cell-free, Canis lupus familiaris. The method, boiled down:
as §3

The test system of data set [21] is Mus musculus. The data set can be described thus: AUC (0 to t) in mouse plasma assessed as galiellalactone level at 40 mg/kg, po by LC-MS/MS analysis. The format is ADME, organism-based. The settings on record: in vivo. The method in brief: as §2
The subject of data set [22] is Mus musculus. The data set can be described thus: Toxicity in CD1 mouse assessed as change in body weight at 400 mg/kg, administered as single dose through oral gavage measured on day 1 (reference value: 33.5 +/- 4.34 g). The format is organism-based. The settings on record: in vivo.
The test system of data set [23] is Mus musculus. The data set is described as follows: AUC (0 to infinity) in mouse plasma assessed as galiellalactone level at 10 mg/kg, po by LC-MS/MS analysis. The format is ADME, organism-based. The settings on record: in vivo. Also noted: dose 10 mg/kg, route oral, time infinity. The method, boiled down:
as §2

Take `COC(=O)[C@H](CS[C@H]1C2C(=O)O[C@@H]3CC[C@H](C[C@@H]1C)[C@]23O)NC(C)=O` (stereo partly drawn): the result in data set [1], in data set [14] and in [16] was Active. Also, the figures for the AUC in data set [2] and in [23] were 215 µg/mL/min and 120 µg/mL/min, respectively. The Activity in [3] is listed as 33.56 g; in data set [5], 32.52 g; in [9] it was 32.1 g; in data set [11] it was 34.76 g; in data set [12] it was 31.12 g; in data set [18], 33.02 g. The values for the Activity in data set [19] and in [22] were 35.3 g and 33.16 g, respectively. The half-life at 10 µM in data set [4] is > 150 min. Besides, the t1/2 in data set [6], in [15] and in data set [20] was < 5 min throughout. In addition, the “t1/2(app)” value in data set [7] was 92 min; in [8] it was 180 min. In addition, the result in [10] was inactive. The AUCt in data set [13] was determined as 117 µg/mL/min; in [21], 213 µg/mL/min. Also, the Tmax in data set [17] was determined as 15 min.
